Bioassay records from PubChem BioAssay.
CHO parental Ca: counter-screen: ATP calcium response change in parental CHO cells | 330,000 tested, 0.63% active | parental CHO-K1, ATP-induced calcium, Fluo-8 fluorescence | inhibition, % at 5.6 µM;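 active = inhibition above that plate's mean sample inhibition plus 3 SD, cut at about 26% in these data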;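 also: 0% = ATP-challenged DMSO wells and 100% = DMSO wells without ATP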
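test system = CHO parental line | reagent = ATP stimulus | measured by = intracellular calcium via Fluo-8 no-wash fluorescent dye | control set = ATP and no-ATP DMSO wells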
OXTR potentiator: potentiates the human oxytocin receptor response. CHO-OTR cells, Fluo-8 calcium fluorescence, potentiator mode; 0% = oxytocin EC15, 100% = EC100. activation, % at 3 µM. 320,000 tested, 0.061% active;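 active = activation above that plate's cutoff, the mean activation of tested compounds plus 3 SD, cut at about 6.6% in these data, passing the limit was not always enough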;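 also: 100% uses oxytocin at 75 nM as the full agonist control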
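Material: human OTR in CHO cells. Compound: 3.0 µM, one dose. Timing: compound 6 min at room temperature before oxytocin, 100 s read. Evaluation: % activation of max/min ratio relative to oxytocin controls. Replication: single well per compound, singlicate. Signal: Fluo-8 calcium dye fluorescence.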
OX1R antag-1: antagonists of human orexin 1 receptor (OX1R); O43613; OX1R-expressing cells, FRET antagonist read-out; inhibition, % at 6.6 µM; 330,000 tested, 1.8% active; AID 485270; in the data active = inhibition mostly above about 38%, no sharp cut-off; inactive = mostly below about 40%;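 also: 0% = agonist challenge alone and 100% = reference antagonist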
V1aR counter: counter-screen for oxytocin receptor agonists: human V1a receptor agonists | P37288 | CHO-V1R cells, Fluo-8 calcium fluorescence, agonist mode; 0% DMSO, 100% 3 nM vasopressin | activation, % at 3 µM | 320,000 tested, 0.25% active | AID 2797;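 active = activation above the mean activation of all tested compounds plus 3 SD, per screening run, cut at about 20% in these data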;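 also: signal is peak over basal fluorescence ratio across a 100 second FLIPR read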
Target sequence (P37288 whole entry, looked up): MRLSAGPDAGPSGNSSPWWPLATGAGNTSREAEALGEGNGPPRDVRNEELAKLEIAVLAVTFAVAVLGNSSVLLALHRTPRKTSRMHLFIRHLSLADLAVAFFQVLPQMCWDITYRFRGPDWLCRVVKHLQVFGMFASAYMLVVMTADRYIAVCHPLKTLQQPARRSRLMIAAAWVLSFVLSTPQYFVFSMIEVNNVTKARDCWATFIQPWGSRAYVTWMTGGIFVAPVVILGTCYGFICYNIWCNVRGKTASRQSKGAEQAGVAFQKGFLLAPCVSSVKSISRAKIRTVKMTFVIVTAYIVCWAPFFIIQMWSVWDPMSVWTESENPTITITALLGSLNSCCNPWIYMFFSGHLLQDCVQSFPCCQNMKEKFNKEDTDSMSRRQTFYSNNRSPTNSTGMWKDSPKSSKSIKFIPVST
OXTR ag: human OXTR agonism; CHO-OTR cells, Fluo-8 calcium fluorescence; normalized: DMSO 0%, oxytocin 100%; activation, % at 3 µM; 320,000 tested, 0.32% active; AID 2435;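 active = activation above the mean of all tested compounds plus 3 SD, cutoff set per screening run, cut at about 20% in these data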;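 also: peak over basal fluorescence ratio from a 100 s FLIPR kinetic read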
OX1R antag-2: blocks the human orexin 1 receptor; O43613; CHO/OX1R cells, Fluo-8 calcium fluorescence, orexin A; inhibition, % at 5 µM; 330,000 tested, 0.43% active; AID 434989;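 active = inhibition above its plate's threshold, mean inhibition of all tested compounds on the plate plus 3 SD, cut at about 37% in these data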;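 also: 0% = orexin A challenge wells and 100% = SB-334867-A antagonist wells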
Active calls of the source: *. An excerpt weighted towards active compounds, which were near 2.7% of everything screened.

Results for Cc1ccc(S(=O)(=O)CC(N)=O)cc1 ?
CHO parental Ca: 70*; OXTR potentiator: -1; OX1R antag-1: 26; V1aR counter: 2; OXTR ag: 1; OX1R antag-2: -7

Results for CCC(C)(C)C(=O)O[C@H]1C[C@@H](C)C=C2C=C[C@H](C)[C@H](CC[C@@H]3C[C@@H](O)CC(=O)O3)[C@H]21 ?
CHO parental Ca: -23; OXTR potentiator: 2; OX1R antag-1: 10; V1aR counter: 0; OXTR ag: -2; OX1R antag-2: -22

What do the screens show for `COc1ccc(CCNC(=O)CSc2nnc(-c3ccccc3)c3ccccc23)cc1OC`?
CHO parental Ca: -27; OXTR potentiator: 3; OX1R antag-1: 73*; V1aR counter: -2; OXTR ag: -3; OX1R antag-2: -14

What do the screens show for `CCOc1ccc(-c2c(C(=O)N/N=C/c3ccsc3)nnn2-c2nonc2N)cc1`?
CHO parental Ca: -31; OXTR potentiator: -9; OX1R antag-1: 8; V1aR counter: 21*; OXTR ag: 29*; OX1R antag-2: -53

How did COc1ccc(OC)c(C(=O)NC2CCSc3ccccc32)c1 (stereo unspecified) do in these assays?
CHO parental Ca: -24; OXTR potentiator: -7; OX1R antag-1: 47*; V1aR counter: -1; OXTR ag: -2; OX1R antag-2: -21

What do the screens show for `CCn1c(O)c(N=NC(=O)C(O)c2ccccc2)c2ccccc21` (stereo unspecified)?
CHO parental Ca: -13; OXTR potentiator: -3; OX1R antag-1: 59; V1aR counter: 0; OXTR ag: 0; OX1R antag-2: -9

How did O=C(N/N=C/c1cc([N+](=O)[O-])ccc1O)c1cccc2cc[nH]c12 do in these assays?
CHO parental Ca: 57*; OXTR potentiator: 1; OX1R antag-1: 34; V1aR counter: -1; OXTR ag: 0; OX1R antag-2: 49*

Results for O=C(O)c1ccc(N=Nc2c(-c3ccccc3)[nH]oc2=O)cc1 ?
CHO parental Ca: 1; OXTR potentiator: -5; OX1R antag-1: 2; V1aR counter: 0; OXTR ag: 0; OX1R antag-2: 7

Results for O=C(Cc1ccccc1)Nc1ccccc1C(=O)N1CCCCCC1 ?
CHO parental Ca: -12; OXTR potentiator: -11; OX1R antag-1: 14; V1aR counter: -1; OXTR ag: 0; OX1R antag-2: -3

What do the screens show for `Cc1cc(C(=O)NC2CCCc3c2cnn3-c2ccc(C)c(C)c2)n(C)n1` (stereo unspecified)?
CHO parental Ca: 45*; OXTR potentiator: -15; OX1R antag-1: 43; V1aR counter: 10; OXTR ag: 9; OX1R antag-2: 12

Results for Nc1nc(CSC(=S)N2CCOCC2)nc(Nc2ccccc2)n1 ?
CHO parental Ca: -13; OXTR potentiator: -6; OX1R antag-1: 69*; V1aR counter: 2; OXTR ag: -1; OX1R antag-2: 17

How did O=[N+]([O-])c1ccc(-c2ccc(S(=O)(=O)N3CCOCC3)cc2)cc1 do in these assays?
CHO parental Ca: -3; OXTR potentiator: -4; OX1R antag-1: 14; V1aR counter: 1; OXTR ag: 1; OX1R antag-2: -14

Results for O=C(N/N=C/c1ccc2nccnc2c1)c1ccc(Br)cc1 ?
CHO parental Ca: -23; OXTR potentiator: 0; OX1R antag-1: 21; V1aR counter: 0; OXTR ag: 0; OX1R antag-2: -13

Results for Cc1ccccc1C(=O)Nc1cccc(-c2cn3ccccc3n2)c1 ?
CHO parental Ca: -20; OXTR potentiator: -2; OX1R antag-1: 73*; V1aR counter: 1; OXTR ag: -1; OX1R antag-2: -24

How did C[n+]1ccccc1/C=C/c1ccc([N+](=O)[O-])cc1 do in these assays?
CHO parental Ca: 1; OXTR potentiator: -6; OX1R antag-1: 36*; V1aR counter: 1; OXTR ag: 1; OX1R antag-2: -6

What do the screens show for `CN(C(=O)Cn1c(=O)oc2cc(S(=O)(=O)N3CCCC3)ccc21)C1CCCCC1`?
CHO parental Ca: -6; OXTR potentiator: -6; OX1R antag-1: 13; V1aR counter: 2; OXTR ag: 2; OX1R antag-2: -18

Results for O=S(=O)(c1ccc(F)c(F)c1F)N1CCN(c2ncnc3sccc23)CC1 ?
CHO parental Ca: 19; OXTR potentiator: -9; OX1R antag-1: 13; V1aR counter: 12; OXTR ag: 15; OX1R antag-2: 20

How did COc1ccc(-c2ccc(SCC(=O)c3cccs3)nn2)cc1 do in these assays?
CHO parental Ca: -16; OXTR potentiator: -16; OX1R antag-1: 50; V1aR counter: 0; OXTR ag: -2; OX1R antag-2: -17

Results for c1csc(-c2nc3c4ccccc4c4ccccc4c3[nH]2)c1 ?
CHO parental Ca: 0; OXTR potentiator: -13; OX1R antag-1: 63*; V1aR counter: 0; OXTR ag: -1; OX1R antag-2: -8

Results for C=CCn1c(SCc2ccc(C(=O)O)cc2)nc2sc(C)c(C)c2c1=O ?
CHO parental Ca: -21; OXTR potentiator: -19; OX1R antag-1: 15; V1aR counter: -1; OXTR ag: -2; OX1R antag-2: -13

Results for CCOC(=O)c1sc(NC(=O)c2sccc2C)cc1C ?
CHO parental Ca: -5; OXTR potentiator: -13; OX1R antag-1: 42*; V1aR counter: -1; OXTR ag: -2; OX1R antag-2: -19

Results for CCC(C)n1c(=N)c(C#N)cc2c(=O)n3ccccc3nc21 (stereo unspecified) ?
CHO parental Ca: -8; OXTR potentiator: -6; OX1R antag-1: 18; V1aR counter: 0; OXTR ag: 0; OX1R antag-2: -14

What do the screens show for `Oc1ccc2ccccc2c1C=NCc1ccccc1`?
CHO parental Ca: -6; OXTR potentiator: -4; OX1R antag-1: 52*; V1aR counter: 1; OXTR ag: 0; OX1R antag-2: -18

Results for O=C(c1ccco1)N1CCN(Cc2cc(=O)c(OCc3ccc([N+](=O)[O-])cc3)co2)CC1 ?
CHO parental Ca: -5; OXTR potentiator: 2; OX1R antag-1: 39*; V1aR counter: 0; OXTR ag: -1; OX1R antag-2: -12

How did Cc1nnc(NC(=O)C2CCN(S(=O)(=O)c3cc([N+](=O)[O-])ccc3Cl)CC2)o1 do in these assays?
CHO parental Ca: -8; OXTR potentiator: -3; OX1R antag-1: 28*; V1aR counter: 0; OXTR ag: 0; OX1R antag-2: -6
